ChEMBL document CHEMBL1146721, “Discovery and structure-activity relationship of coumarin derivatives as TNF-alpha inhibitors” (Bioorg Med Chem Lett, 2004)
pIC50: −log10 of the molar value.

How the values were obtained:
PBMC = assay: In vitro inhibition of tumor necrosis factor alpha production in LPS-challenged human peripheral blood mononuclear cells; type: functional, cell-based
Method in brief: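 Human PBMC at 5 × 10⁵ cells/mL in RPMI1640 with 5% heat-inactivated FCS and antibiotics, pretreated with compound in DMSO for 60 min at 37 °C. Then stimulated with Salmonella minnesota R595 LPS (final 100 ng/mL) and cultured overnight. Supernatant TNF-α measured by human TNF-α ELISA; IC50 derived.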

Rattus norvegicus [1] = assay: Tested in vivo for inhibition of serum tumor necrosis factor alpha production in rats at 100 mg/kg subcutaneous dose; type: functional; conditions: sc
Method in brief: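 LPS (E. coli B055/B5, 0.1 mg/kg) challenge given […] sc compound, usually in 20% EtOH/80% PEG400; pyridine-containing compounds given in saline as in situ HCl salts. Serum TNF-α measured by ELISA 90 min later. Percent inhibition at 100 mg/kg calculated against an untreated control.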

Rattus norvegicus [2] = assay: Tested in vivo for inhibition of serum tumor necrosis factor alpha production in rats at 100 ug/kg subcutaneous dose; type: functional; conditions: sc
Method in brief: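 LPS (E. coli B055/B5, 0.1 mg/kg) challenge given […] subcutaneous test compound, usually in 20% EtOH/80% PEG400; pyridine-containing compounds were given in saline as HCl salts formed in situ. Serum TNF-α was measured by ELISA 90 min later. Percent inhibition was calculated against an untreated control.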

SMILES	pIC50 (PBMC)	inhibition in vivo at 100 mg/kg (Rattus norvegicus [1])	inhibition in vivo at 0.1 mg/kg (Rattus norvegicus [2])
Cc1c(Cc2ccccc2)c(=O)oc2c(C)c(OC(=O)N(C)C)ccc12	4.99		
Cc1c(Cc2ccccc2)c(=O)oc2cc(OC(=O)N(C)C)c(I)cc12	7.22		
CN(C)C(=O)Oc1ccc2c(CC(O)c3ccc(C#N)cc3)c(Cc3ccccc3)c(=O)oc2c1 (stereo not drawn)	4.55		
Cc1c(Cc2cccnc2)c(=O)oc2cc(OC(=O)N(C)C)ccc12	5.57	86%	
Cc1c(-c2ccc(N)cc2)c(=O)oc2cc(OC(=O)N(C)C)ccc12	5.28		
CN(C)C(=O)Oc1ccc2c(-c3ccc(F)cc3)c(Cc3ccccc3)c(=O)oc2c1	4.38		
Cc1c(Cc2ccccc2)c(=O)oc2cc(OC(=O)N(C)C)c(C#N)cc12	6.07		
CN(C)C(=O)Oc1ccc2cc(Cc3ccccc3)c(=O)oc2c1	< 4.30		
CCc1c(Cc2ccccc2)c(=O)oc2cc(OC(=O)N(C)C)ccc12	5.77		
C=CCCC(O)Cc1c(Cc2ccccc2)c(=O)oc2cc(OC(=O)N(C)C)ccc12 (stereo not drawn)	4.32		
Cc1c(Cc2ccccc2)c(=O)oc2cc(OC(=O)N(C)C)c(C(=O)O)cc12	< 4.30		
CCOC(=O)CC(=O)Nc1cccc(Cc2c(C)c3cc(Cl)c(OC(=O)N(C)C)cc3oc2=O)c1	7.30		
CN(C)C(=O)Oc1ccc2c(CCO)c(Cc3ccccc3)c(=O)oc2c1	5.68		
CN(C)C(=O)Oc1ccc2c(CCc3ccccc3)c(Cc3ccccc3)c(=O)oc2c1	< 4.30		
COC(=O)c1ccc(-c2c(C)c3ccc(OC(=O)N(C)C)cc3oc2=O)cc1	≤ 4.30		
CN(C)C(=O)Oc1ccc2c(C(F)(F)F)c(Cc3ccc(F)cc3)c(=O)oc2c1	< 4.30		
COc1cc2c(C)c(Cc3ccccc3)c(=O)oc2cc1OC(=O)N(C)C	6.24		
Cc1c(CCc2ccccc2)c(=O)oc2cc(OC(=O)N(C)C)ccc12	< 4.30		
CN(C)C(=O)Oc1ccc2c(CC(O)c3nccs3)c(Cc3ccccc3)c(=O)oc2c1 (stereo not drawn)	4.78		
Cc1c(Cc2ccccc2)c(=O)oc2cc(OC(=O)N(C)C)c([N+](=O)[O-])cc12	6.92		
CCCCCc1c(C)c2ccc(OC(=O)N(C)C)cc2oc1=O	4.64		
COc1cc(OC(=O)N(C)C)cc2oc(=O)c(Cc3ccccc3)c(C)c12	< 4.30		

SMILES	pIC50 (PBMC)	inhibition in vivo at 100 mg/kg (Rattus norvegicus [1])	inhibition in vivo at 0.1 mg/kg (Rattus norvegicus [2])
Cc1c(Cc2ccccc2)c(=O)oc2cc(OC(=O)N(C)C)c(C=O)cc12	5.01		
Cc1c(CN2CCOCC2)c(=O)oc2cc(OC(=O)N(C)C)ccc12	< 4.30		
Cc1cc(=O)oc2cc(OC(=O)N(C)C)ccc12	< 4.30		
Cc1c(CN2CCCCC2)c(=O)oc2cc(OC(=O)N(C)C)ccc12	< 4.30		
CCc1cc2c(C)c(Cc3ccccc3)c(=O)oc2cc1OC(=O)N(C)C	5.34		
CN(C)C(=O)Oc1ccc2c(C(=O)O)c(Cc3ccccc3)c(=O)oc2c1	< 4.30		
Cc1c(CC2CCCCC2)c(=O)oc2cc(OC(=O)N(C)C)ccc12	5.14		
Cc1c(Cc2ccccn2)c(=O)oc2cc(OC(=O)N(C)C)ccc12	5.19		
CN(C)C(=O)Oc1ccc2c(CC(O)C3CCCCC3)c(Cc3ccccc3)c(=O)oc2c1 (stereo not drawn)	< 4.30		
Cc1c(-c2cccc(C(F)(F)F)c2)c(=O)oc2cc(OC(=O)N(C)C)ccc12	< 4.30		
CN(C)C(=O)Oc1ccc2c(-c3ccncc3)c(Cc3ccccc3)c(=O)oc2c1	5.31		
Cc1c(Cc2ccc(F)cc2)c(=O)oc2cc(OC(=O)N(C)C)ccc12	6.49	42%	
CN(C)C(=O)Oc1ccc2c(-c3ccccc3F)c(Cc3ccccc3)c(=O)oc2c1	5.31		
CN(C)C(=O)Oc1ccc2c(-c3ccccc3)c(Cc3ccc(F)cc3)c(=O)oc2c1	5.77		
Cc1c(-c2ccc(C(F)(F)F)cc2)c(=O)oc2cc(OC(=O)N(C)C)ccc12	< 4.30		
Cc1c(C)c2ccc(OC(=O)N(C)C)cc2oc1=O	≤ 4.30		
COc1ccccc1-c1c(C)c2ccc(OC(=O)N(C)C)cc2oc1=O	5.12		
COC(=O)c1cccc(-c2c(C)c3ccc(OC(=O)N(C)C)cc3oc2=O)c1	5.77		
Cc1c(Cc2ccccc2)c(=O)oc2cc(OC(=O)N(C)C)c(C(C)C)cc12	4.40		
Cc1cc2c(C)c(Cc3ccccc3)c(=O)oc2cc1OC(=O)N(C)C	6.40		
CCCCCCc1c(C)c2ccc(OC(=O)N(C)C)cc2oc1=O	4.60		
CCCCc1c(C)c2ccc(OC(=O)N(C)C)cc2oc1=O	4.61		

SMILES	pIC50 (PBMC)	inhibition in vivo at 100 mg/kg (Rattus norvegicus [1])	inhibition in vivo at 0.1 mg/kg (Rattus norvegicus [2])
Cc1c(-c2ccccc2)c(=O)oc2cc(OC(=O)N(C)C)ccc12	< 4.30		
Cc1c(Cc2ccccc2)c(=O)oc2cc(OC(=O)N(C)C)c(Cl)cc12	7.05	57%	
CCCc1c(Cc2ccccc2)c(=O)oc2cc(OC(=O)N(C)C)ccc12	6.11		
CN(C)C(=O)Oc1ccc2c(-c3ccccn3)c(Cc3ccccc3)c(=O)oc2c1	4.73		
COc1cccc(-c2c(C)c3ccc(OC(=O)N(C)C)cc3oc2=O)c1	5.49		
Cc1c(Cc2ccccc2)c(=O)oc2cc(OC(=O)N(C)C)cc(F)c12	6.36		
CC(=O)Nc1cccc(Cc2c(C)c3cc(Cl)c(OC(=O)N(C)C)cc3oc2=O)c1	6.51		
Cc1c(-c2cccc(N)c2)c(=O)oc2cc(OC(=O)N(C)C)ccc12	5.57		
Cc1c(Cc2ccncc2)c(=O)oc2cc(OC(=O)N(C)C)c(Cl)cc12	6.89		
CN(C)C(=O)Oc1ccc2c(-c3ccc(C(F)(F)F)cc3)c(Cc3ccccc3)c(=O)oc2c1	< 4.30		
CN(C)C(=O)Oc1ccc2c(-c3cccc(C(F)(F)F)c3)c(Cc3ccccc3)c(=O)oc2c1	< 4.30		
Cc1c(Cc2ccccc2)c(=O)oc2cc(OC(=O)N(C)C)ccc12	5.74		
Cc1c(Cc2cccnc2)c(=O)oc2cc(OC(=O)N(C)C)c(Cl)cc12	6.35	86%	
Cc1c(-c2ccccc2N)c(=O)oc2cc(OC(=O)N(C)C)ccc12	5.68		
Cc1c(Cc2ccncc2)c(=O)oc2cc(OC(=O)N(C)C)ccc12	5.89		
Cc1c(Cc2ccccc2)c(=O)oc2cc(OC(=O)N(C)C)c(Br)cc12	7.22		
Cc1c(-c2ccccc2C(F)(F)F)c(=O)oc2cc(OC(=O)N(C)C)ccc12	≤ 4.30		
COc1ccc(-c2c(C)c3ccc(OC(=O)N(C)C)cc3oc2=O)cc1	5.25		
CCCc1c(Cc2ccc(F)cc2)c(=O)oc2cc(OC(=O)N(C)C)ccc12	5.92		
C[C@@H]1C[C@H]2[C@@H]3CCC4=CC(=O)C=C[C@]4(C)[C@@]3(F)[C@@H](O)C[C@]2(C)[C@@]1(O)C(=O)CO [DEXAMETHASONE]			99%
